“And” between values parts separate entries of the source, which are not always exact repeats. Equal values may be shown once. Read-outs that look alike come from different tables or passages of the source.
Legend:
[1] = 14-day repeated dose study to identify the MTD; settings: for % weight loss at day 14 in Swiss Webster mice: in DMSO, i.p. daily, 14 days
[2] = mouse, in vivo
[3] = test system: UACC 903 melanoma cell line; assay: MTS cell viability, UACC 903; assay type: cell-based; settings: Homo sapiens, UACC-903, 72 h, read-out: IC50 UACC 903
In short: (§1)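 MTS viability assay. Cells were grown at 37°C in humidified 5% CO2: melanoma lines UACC 903 and 1205 Lu (BRAF V600E) or C8161.Cl9 and MelJuSo (BRAF wild type), or normal […]. 5×10³ cells/well were treated 48 h after seeding for 72 h with rising concentrations of free or nanoliposomal test compound (nanoliposomal: 10–100 μmol/L). IC50 came from 3 independent experiments; group values are averages across the lines.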

UACC 903 xenograft = UACC 903 xenograft tumor growth in nude mice; assay type: in vivo; settings: for % in-vivo tumor inhibition at day 21 in Nude mice: in DMSO, i.p.
In short: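 Female athymic nude mice aged 3–4 weeks received 1×10⁶ UACC 903 cells in 0.2 mL DMEM/10% FBS subcutaneously above both rib cages. At day 8 (vascularized tumors of 50–75 mm³), mice were randomized (3/group, 2 tumors/mouse) and dosed daily i.p. with free test compound in DMSO (5 or 10 mg/kg) or DMSO vehicle for 3–4 weeks. Tumor dimensions and body weight were taken on alternate days; % inhibition was scored at day 21. Run twice independently.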

cPLA2 [4] = settings: various in-vitro studies; ref [13], [37]; cited from earlier work
[5] = test system: FOM103 normal melanocytes; assay: MTS cell viability, FOM103; assay type: cell-based; settings: Melanocyte, 72 h, read-out: IC50 FOM103
In short: as §1

[6] = test system: four melanoma cell lines (UACC 903, 1205 Lu, C8161.Cl9, MelJuSo); assay: MTS cell viability, melanoma cell lines taken together; assay type: cell-based
In short: as §1

cPLA2 [7] = biological target: T1, cPLA2 (Homo sapiens, UniProt P47712); assay: cPLA2 activity assay; assay type: biochemical
T1 sequence (P47712 1-749): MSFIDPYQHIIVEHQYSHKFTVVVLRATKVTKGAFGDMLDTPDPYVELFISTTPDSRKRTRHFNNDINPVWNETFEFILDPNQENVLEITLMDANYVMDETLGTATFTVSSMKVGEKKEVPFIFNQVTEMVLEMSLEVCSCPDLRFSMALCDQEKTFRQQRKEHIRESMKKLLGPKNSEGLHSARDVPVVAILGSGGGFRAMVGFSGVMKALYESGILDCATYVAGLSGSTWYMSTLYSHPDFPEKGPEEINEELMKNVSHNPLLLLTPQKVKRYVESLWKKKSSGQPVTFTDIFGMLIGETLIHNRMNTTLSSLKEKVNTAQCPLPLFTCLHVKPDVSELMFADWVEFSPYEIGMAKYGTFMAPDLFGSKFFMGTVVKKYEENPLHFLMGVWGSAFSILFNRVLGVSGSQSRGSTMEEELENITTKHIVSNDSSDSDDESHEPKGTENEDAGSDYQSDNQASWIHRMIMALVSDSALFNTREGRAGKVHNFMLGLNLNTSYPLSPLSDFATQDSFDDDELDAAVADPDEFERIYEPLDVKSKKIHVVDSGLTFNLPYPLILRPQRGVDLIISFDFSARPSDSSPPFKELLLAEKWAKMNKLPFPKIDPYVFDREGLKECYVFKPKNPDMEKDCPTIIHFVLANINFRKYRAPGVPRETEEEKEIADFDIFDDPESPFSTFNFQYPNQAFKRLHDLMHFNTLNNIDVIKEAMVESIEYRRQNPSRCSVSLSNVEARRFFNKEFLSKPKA
In short: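 Colorimetric cPLA2 assay (commercial kit) on UACC 903 lysate made in Hepes pH 7.4 with 1 mM EDTA. sPLA2 was removed by 30 kDa cutoff filtration and iPLA2 was blocked with bromoenol lactone. Lysate was treated with free or nanoliposomal test compound (0.5–10 μmol/L); DMSO or empty nanoliposome defined 100% activity. Arachidonoyl thio-PC substrate ran for 1 h, then DTNB was added and absorbance read at 414 nm.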

[8] = test system: normal cells FOM103 and FF2441; assay: MTS cell viability, normal cells taken together; assay type: cell-based; settings: FF2441, read-out: average IC50 for killing normal FOM103 and FF2441
In short: as §1

[9] = test system: 1205 Lu melanoma cell line; assay: MTS cell viability, 1205 Lu; assay type: cell-based; settings: Homo sapiens, 72 h, read-out: IC50 1205 Lu
In short: as §1

[10] = test system: C8161.Cl9 melanoma cell line; assay: MTS cell viability, C8161.Cl9; assay type: cell-based; settings: 72 h, read-out: IC50 C8161.Cl9
In short: as §1

[11] = test system: FF2441 normal human fibroblast cell line; assay: MTS cell viability, FF2441; assay type: cell-based; settings: FF2441, 72 h, read-out: IC50 FF2441
In short: as §1

Hemolytic activity = assay type: cell-based; settings: human, human erythrocytes, 5% v/v suspension
In short: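 Erythrocytes from fresh EDTA-anticoagulated human blood, separated at 1,500 rpm for 10 min at 4°C using PBS. A 5% v/v suspension in PBS was exposed to free or nanoliposomal test compound (10–40 μmol/L), ethanol or empty liposome (negative controls), or 1% Triton X-100, at 37°C for 60 min. After a 12,000 rpm spin, supernatant A540 was read. % hemolysis = sample A540 / Triton A540 × 100.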

CCCCC/C=C\C/C=C\C/C=C\C/C=C\CCCC(=O)C(F)(F)F [ATK, Arachidonyl trifluoromethyl ketone]
% weight loss at day 14 in Swiss Webster mice ([1]; 5 mg/kg body weight): No weight loss | % weight loss at day 14 in Swiss Webster mice ([1]; 10 mg/kg body weight): 3.1 ± 3.52% | % weight loss at day 14 in Swiss Webster mice ([1]; 15 mg/kg body weight): 14.5% and 14.5 ± 0.95% | % weight loss at day 14 in Swiss Webster mice ([1]; 20 mg/kg body weight): Death in 10 days | % weight loss at day 14 in Swiss Webster mice ([1]; 30 mg/kg body weight): Death in 8 days | MTD at 14 days ([1]; Swiss Webster, mouse, in vivo, ip): 10 mg/kg | % weight loss at day 14 in Swiss Webster mice [2]: Animal mortality occurred | IC50 [3]: 26.3 ± 2.1 µM | % in-vivo tumor inhibition at day 21 in Nude mice (UACC 903 xenograft; 5 mg/kg body weight): 12.9 ± 6.30% | % in-vivo tumor inhibition at day 21 in Nude mice (UACC 903 xenograft; 10 mg/kg body weight): 32.5 ± 5.73% | changes in body weight of tumor-bearing mice (UACC 903 xenograft; 5 and 10 mg/kg i.p. daily in DMSO): did not show any significant changes in body weight | reduction in tumor volume (UACC 903 xenograft; free ATK in DMSO, 5 and 10 mg/kg (MTD) i.p. daily, 3-4 weeks): approximately 30% | potency in inhibiting cPLA2 over sPLA2 and iPLA2 (cPLA2 [4]): 500 fold | IC50 [5]: 57.9 ± 10.4 µM | fold more effective at killing melanoma cells than normal cells ([6]; average melanoma versus average normal cells): 3 fold | IC50 ([6]; read-out: average IC50 for melanoma cells): 22 µM | IC50 (cPLA2 [7]): 1.85 µM | IC50 [8]: 60 µM | IC50 [9]: 26.1 ± 4.4 µM | IC50 [10]: 18.6 ± 3.1 µM | IC50 [11]: 63.3 ± 10.3 µM | hemolysis at 60 min (Hemolytic activity): 2 to 3% | hemolysis at 60 min, 40 μmol/L (Hemolytic activity): 2.9%
